The source made the active and inactive calls. No cut-off for these calls is given here.
Experiments:
Human betaherpesvirus 5 [1] = experiment: Antiviral activity against human cytomegalovirus AD169 infected in NHDF at 10 times EC50 treated postinfection and measured after 7 days by GFP-based fluorescent reduction assay
Human betaherpesvirus 5 [2] = experiment: Antiviral activity against human cytomegalovirus AD169 infected in NHDF at 11 uM treated after 57 hrs postinfection measured after 7 days by GFP-based fluorescent reduction assay; type: functional, organism-based
[3] = Cytotoxicity against human MRC5 cells infected with human cytomegalovirus after 7 days by alamar blue assay; type: cell-based
How it was run: (§1)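 Fibroblasts seeded at 1.5 × 10⁴/well, incubated overnight, then given drug in 3-fold serial dilutions from 0.33 mM (DMSO constant 0.66%). After 7 days, alamarBlue added and fluorescence read; signal as % of untreated cell controls versus log concentration; CC50 from dose-response curves. At least three experiments with duplicates.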

[4] = Selectivity index, ratio of CC50 for HEL299 cells to EC50 for human cytomegalovirus infected in HEL299 cells; type: toxicity, cell-based, HEL 299; details: read-out: Selectivity Index
How it was run: (§2)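 SI = CC₅₀/EC₅₀ in the same fibroblast type. EC₅₀: GFP-expressing HCMV AD169, 3-fold dilutions, 7 days at 37°C, GFP units by CCD camera. CC₅₀ run in parallel: 1.5 × 10⁴ cells/well overnight, 3-fold dilutions from 0.33 mM (DMSO constant 0.66%), 7 days, alamarBlue fluorescence as % of untreated cells; ≥3 runs in duplicate.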

[5] = Cytotoxicity against human HS27 cells infected with human cytomegalovirus after 7 days by alamar blue assay; type: cell-based
How it was run: as §1

[6] = Selectivity index, ratio of CC50 for human HS27 cells to EC50 for human cytomegalovirus infected in human HS27 cells; type: toxicity, cell-based; details: HS27 cells infected with human cytomegalovirus, read-out: Selectivity Index
How it was run: as §2

[7] = Selectivity index, ratio of CC50 for human MRC5 cells to EC50 for human cytomegalovirus infected in human MRC5 cells; type: toxicity, cell-based; details: MRC5 cells infected with human cytomegalovirus, read-out: Selectivity Index
How it was run: as §2

[8] = Cytotoxicity against NHDF infected with human cytomegalovirus after 7 days by alamar blue assay; type: cell-based; details: NHDF cells infected with human cytomegalovirus
How it was run: as §1

[9] = Cytotoxicity against HEL299 cells infected with human cytomegalovirus after 7 days by alamar blue assay; type: cell-based, HEL 299
How it was run: as §1

[10] = Cytotoxicity against HLF infected with human cytomegalovirus after 7 days by alamar blue assay; details: HLF cells infected with human cytomegalovirus
How it was run: as §1

| SMILES | Activity (Human betaherpesvirus 5 [1]) | Activity (Human betaherpesvirus 5 [2]) | CC50 at 168 h [3] | selectivity ratio [4] | CC50 at 168 h [5] | selectivity ratio [6] | selectivity ratio [7] | CC50 at 168 h [8] | CC50 at 168 h [9] | CC50 at 168 h [10] |
| --- | --- | --- | --- | --- | --- | --- | --- | --- | --- | --- |
| CN(C)c1cccc2c(S(=O)(=O)Nc3ccc(NC(=O)C(C)(C)CO)cc3)cccc12 | Active | inactive | – | – | – | – | – | – | – | – |
| Nc1nc(O)c2ncn(COC(CO)CO)c2n1 [GANCICLOVIR] | – | – | > 333 µM | > 139 | > 333 µM | > 1040 | > 202 | > 333 µM | > 333 µM | > 333 µM |
